Assays:
Assay type in all cases: functional, Mus musculus
P388/ADR [1] = assay: Antitumor activity measured as Median survival time in days against P388/ADR cells in ip implanted CDF1 mice, qd 1-9
Procedure, shortened: (§1)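 P388/ADR leukemia, a P388/S subline made resistant to intercalators, implanted ip in CDF1 mice. Drug given ip daily on days 1-9 at optimal dose. Read-out is median survival time of tumor-bearing mice and %ILS of treated dying animals versus controls. Survivors beyond 60 days are counted; 10 mice per group.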

P388/ADR [2] = assay: Antitumor activity measured as %ILS against P388/ADR cells in ip implanted CDF1 mice, qd 1-9; procedure, shortened: as §1
P388/ADR [3] = assay: Antitumor activity against P388/ADR cells in ip implanted CDF1 mice, qd 1-9 measured as optimal dose
Procedure, shortened: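 P388/ADR leukemia implanted ip in CDF1 mice; drugs given ip once daily on days 1-9. Optimal dose recorded alongside median survival time and % increase in median life span of treated dying mice versus controls; survivors counted as >60-day survivors per group of 10.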

Q: `CO[C@@]12[C@H](COC(N)=O)C3=C(C(=O)C(C)=C(N)C3=O)N1C[C@@H]1N[C@@H]12` [MITOMYCIN] was tested. Which MST (P388/ADR [1]) did it give?
A: Its MST is 45 days.

Q: And the ILS (P388/ADR [2])?
A: The ILS was 400%.

Q: What about the Dose (P388/ADR [3]) of the same compound?
A: The Dose was 1 mg/kg.
